{"data": "Measured values of several laboratories", "target": "Ribosomal protein S6 kinase beta-1 (RPS6KB1, Homo sapiens, UniProt P23443)", "read-out": "enzyme activity", "mode": "inhibitor", "note": "Each line is one published result; the experiments were not run side by side."}
{"Structure (SMILES)": "CCN(CC)c1ccc(C2=NNC(=O)CC2C)cc1[N+](=O)[O-] (stereo not drawn)", "tested at": "10 µM", "remaining activity [%]": 109}
{"Structure (SMILES)": "CCN(CC)CCNC(=O)c1c(C)[nH]c(/C=C2\\C(=O)Nc3ccc(F)cc32)c1C", "tested at": "1 µM", "remaining activity [%]": 31}
{"Structure (SMILES)": "CC(C)(C)c1nc(-c2cccc(NS(=O)(=O)c3c(F)cccc3F)c2F)c(-c2ccnc(N)n2)s1", "method": "radiometric", "tested at": "1 µM", "remaining activity [%]": 75}
{"Structure (SMILES)": "Oc1cccc(-c2nc(N3CCOCC3)c3oc4ncccc4c3n2)c1", "tested at": "10 µM", "remaining activity [%]": 90}
{"Structure (SMILES)": "O=S(=O)(Nc1cc(Sc2ncn[nH]2)c(O)c2ccccc12)c1ccc(-c2ccccc2)cc1", "tested at": "1 µM", "remaining activity [%]": "≥ 75"}
{"Structure (SMILES)": "Nc1nc(Nc2ccccc2)sc1C(=O)c1c(F)cccc1F", "tested at": "10 µM", "remaining activity [%]": 57}
{"Structure (SMILES)": "Cc1sc(C(=O)NC2COC2)cc1-n1cc(NC(=O)Nc2c(F)cccc2Cl)cn1", "tested at": "10 µM", "remaining activity [%]": 92.1}
{"Structure (SMILES)": "COc1cc(Nc2cnc(C#N)c(O[C@H](C)CN(C)C)n2)ncc1-c1cnn(C)c1", "method": "radiometric", "tested at": "10 µM", "remaining activity [%]": 85}
{"Structure (SMILES)": "Nc1nc(NC2CCCCC2)sc1C(=O)c1ccccc1", "tested at": "10 µM", "remaining activity [%]": 78}
{"Structure (SMILES)": "Cc1[nH]c(/C=C2\\C(=O)Nc3ccc(F)cc32)c(C)c1C(=O)N[C@H]1CCN(C(=O)N(C)C)C1", "tested at": "1 µM", "remaining activity [%]": 52}
{"Structure (SMILES)": "Cc1ccc(Nc2nccc(N(C)c3ccc4c(C)n(C)nc4c3)n2)cc1S(N)(=O)=O", "tested at": "0.5 µM", "remaining activity [%]": 96}
{"Structure (SMILES)": "FC(F)c1nc2ccccc2n1-c1nc(N2CCOCC2)nc(N2CCOCC2)n1", "tested at": "10 µM", "remaining activity [%]": 98}
